From publication PMC6117112 (ACS chemical biology, 2018)
Read-outs that look alike come from different tables or passages of the source.

Assays:
[1] = MTT cytotoxicity assay in A549 cells, in the dark; format: cell-based; conditions: human
[2] = MTT cytotoxicity assay in HUVECs, in the dark; format: cell-based, human; conditions: human, HUVECs (human umbilical vein endothelial cells)
[3] = test system: mitochondria; conditions: cited from earlier work
[4] = format: cell-based; conditions: human, A549 cells
[5] = format: cell-based; conditions: human, HUVECs (human umbilical vein endothelial cells)
[6] = test system: A549 cells; assay: Mitochondrial bioenergetics; format: cell-based, human
How it was run: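 Seeded 20,000 cells/well 24 h before, then 4 h with vehicle (0.4% DMSO) or test compound (0.1, 1.0, 10 μM). One plate blue-LED illuminated 1 h at 37 °C, the other kept dark. XF base medium with 1 mM pyruvate, 2 mM glutamine, 25 mM glucose, pH 7.4; 30 min at 37 °C, no CO2. OCR over 80 min after oligomycin, FCCP, then rotenone/antimycin A (each 1.0 μM). Three experiments × 8 replicates; mean ±SEM; one-way ANOVA, Tukey.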

[7] = test system: HUVECs; assay: MTT cytotoxicity assay in HUVECs, in the dark; format: cell-based, human; conditions: HUVECs, non-illuminated
[8] = 10 μM, after 1 h of illumination to induce CO release

Compound | IC50 [1] [µM] | IC50 [2] [µM] | IC50 [5] [µM] | also measured
O=C(NCCCCCCCC[P+](c1ccccc1)(c1ccccc1)c1ccccc1)c1ccc(-c2oc3cc4ccccc4cc3c(=O)c2O)cc1 [Compound 3, (8-(4-(3-hydroxy-4-oxo-4H-benzo[g]chromen-2-yl)benzamido)octyl)triphenylphosphonium bromide] | 8.48 ± 4 | 8.4 ± 3.6 |  | 
O=C(NCCCCCCCC[P+](c1ccccc1)(c1ccccc1)c1ccccc1)c1ccc(C(=O)Oc2cc3ccccc3cc2C(=O)O)cc1 [Compound 5, (8-(4-(((3-carboxynaphthalen-2-yl)oxy)carbonyl)benzamido)octyl)triphenylphosphonium bromide] | 69.1 ± 11 | 90 ± 7.5 |  | 
O=c1c(O)c(-c2ccc(O)c(O)c2)oc2cc(O)cc(O)c12 [quercetin] |  |  |  | effect on mitochondrial bioenergetics [3]: increases basal respiration, maximal respiration, ATP-linked respiration and the reserve capacity of mitochondria
O=C(NCC[P+](c1ccccc1)(c1ccccc1)c1ccccc1)c1ccc(-c2oc3cc4ccccc4cc3c(=O)c2O)cc1.[Br-] [Compound 2, (2-(4-(3-hydroxy-4-oxo-4H-benzo[g]chromen-2-yl)benzamido)ethyl)triphenylphosphonium bromide] | 14.1 ± 2.7 | 1.51 ± 1.4 | 3.78 ± 1.5 | IC50 [4]: 4.6 ± 3.6 µM; ATP production (OCR) [6, 8]: decreased; basal respiration (OCR) [6, 8]: decreased; maximal respiration (OCR) [6, 8]: decreased; reserve capacity (OCR) [6, 8]: decreased; concentration needed to produce significant changes in bioenergetics parameters ([6]; light-triggered CO release): 10 µM
O=C(NCC[P+](c1ccccc1)(c1ccccc1)c1ccccc1)c1ccc(C(=O)Oc2cc3ccccc3cc2C(=O)O)cc1.[Br-] [Compound 4, (2-(4-(((3-carboxynaphthalen-2-yl)oxy)carbonyl)benzamido)ethyl)triphenylphosphonium bromide] | > 100 |  | > 100 | cytotoxicity (MTT), result in words [7]: no cytotoxicity
O=c1cc(-c2ccccc2)oc2cc(O)c(O)c(O)c12 [baicalein] |  |  |  | effect on mitochondrial bioenergetics [3]: decreases ATP-production via uncoupling of mitochondrial membranes
O=C(O)CC[P+](c1ccccc1)(c1ccccc1)c1ccccc1.[Br-] [TPPBr, 2-carboxyethyl-triphenylphosphonium bromide, reference compound] | > 100 | > 100 | > 100 | changes in the mitochondrial bioenergetics profile ([6]; 0.1–10 μM, illuminated or non-illuminated cells): no significant changes
